The values below come from ChEMBL document CHEMBL1142985, “Antineoplastic agents. 550. Synthesis of 10b(s)-epipancratistatin from (+)-narciclasine” (2007).

Assay type in all cases: functional
The test system of one assay is BXPC-3. Nature of the assay: Growth inhibition of human BXPC3 cells after 48 hrs. To be noted: BXPC-3, 48 h. Summed up: (§1)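 NCI sulforhodamine B assay. Cells in 5% fetal bovine serum/RPMI1640 seeded, grown 24 h, then exposed to serial compound dilutions for 48 h. Fixed with trichloroacetic acid, stained with sulforhodamine B, optical density read on a plate reader. GI50 taken as the concentration causing a 50% reduction in net protein increase.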

A further assay relates to MCF7. Kind of assay: Growth inhibition of human MCF7 cells after 48 hrs. The settings on record: MCF7, 48 h. Summed up: as §1
Another assay deals with P388. Kind of assay: Growth inhibition of murine P388 cells after 48 hrs. To be noted: Mus musculus, P388, 48 h; read-out: ED50 (the source's name). In a few lines: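 Mouse leukemia P388 cells held 24 h in 10% horse serum/Fisher medium, then incubated 48 h with serial compound dilutions. Cell numbers counted on a Coulter particle counter; ED50 taken as the concentration giving 50% growth inhibition.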

For a further assay, the system named is KM-20L2. Nature of the assay: Growth inhibition of human KM20L2 cells after 48 hrs. The settings on record: KM-20L2, 48 h. Summed up:
as §1

In a further assay the test system is DU-145. Nature of the assay: Growth inhibition of human DU145 cells after 48 hrs. To be noted: DU-145, 48 h. In a few lines: as §1
A further assay deals with SF-268. Kind of assay: Growth inhibition of human SF268 cells after 48 hrs. To be noted: SF-268, 48 h. In a few lines:
as §1

For a further assay, the system named is NCI-H460. Kind of assay: Growth inhibition of human NCI-H460 cells after 48 hrs. The settings on record: NCI-H460, 48 h. Summed up:
as §1

Structures are written as SMILES. ≈ marks a conversion by molar mass, not a printed value.

As for `O=C1N[C@@H]2C(=C[C@H](O)[C@@H](O)[C@H]2O)c2cc3c(c(O)c21)OCO3` [NARCICLASINE], the concentration for 50% growth inhibition (GI50) with BXPC-3 is 0.0035 µg/mL (≈ 0.0114 µM); with MCF7, 0.0032 µg/mL (≈ 0.0104 µM); in the assay with KM-20L2, 0.0032 µg/mL (≈ 0.0104 µM); in the assay with DU-145, 0.0032 µg/mL (≈ 0.0104 µM); in the assay with SF-268 it was 0.0031 µg/mL (≈ 0.0101 µM); in the assay on NCI-H460, 0.0084 µg/mL (≈ 0.0273 µM). Also, the EC50 with P388 came out at 0.0012 µg/mL (≈ 0.00391 µM).

For `CC(=O)O[C@@H]1[C@@H](OC(C)=O)[C@H](O)[C@H]2c3cc4c(c(O)c3C(=O)N[C@H]2[C@@H]1OC(C)=O)OCO4`, the GI50 in the assay on BXPC-3, in the assay with MCF7, with KM-20L2, in the assay on DU-145, with SF-268 and with NCI-H460 was over 1 µg/mL in each case. For the same molecule, the EC50 in the assay with P388 was over 1 µg/mL.

On to `CC(=O)Oc1c2c(cc3c1C(=O)N[C@@H]1C3=C[C@H](OC(C)=O)[C@@H](OC(C)=O)[C@H]1OC(C)=O)OCO2`, for which the GI50 in the assay with BXPC-3 came out at 0.16 µg/mL (≈ 0.337 µM); with MCF7, 0.088 µg/mL (≈ 0.185 µM); in the assay on KM-20L2, 0.043 µg/mL (≈ 0.0904 µM); with DU-145 it was 0.023 µg/mL (≈ 0.0484 µM); in the assay on SF-268, 0.055 µg/mL (≈ 0.116 µM); in the assay with NCI-H460, 0.28 µg/mL (≈ 0.589 µM). Moreover, in the assay with P388, the EC50 is 0.027 µg/mL (≈ 0.0568 µM).

On to `CC(=O)O[C@@H]1[C@@H](OC(C)=O)[C@H](O)[C@@]2(O)c3cc4c(c(O)c3C(=O)N[C@H]2[C@@H]1OC(C)=O)OCO4`, for which the GI50 with BXPC-3, in the assay on MCF7, with KM-20L2, with DU-145, with SF-268 and with NCI-H460 was over 10 µg/mL throughout. In addition, the EC50 in the assay with P388 was over 10 µg/mL.

For the molecule `CC(=O)O[C@H]1[C@@H](OC(C)=O)[C@@H]2NC(=O)c3c(cc4c(c3O)OCO4)[C@@]23OC(=S)O[C@H]3[C@@H]1OC(C)=O`, the GI50 in the assay on BXPC-3, in the assay on MCF7, in the assay on KM-20L2, in the assay with DU-145, with SF-268 and in the assay on NCI-H460 was over 1 µg/mL each time. In addition, the EC50 in the assay with P388 is over 1 µg/mL.

In the case of `O=C1N[C@H]2[C@H](O)[C@H](O)[C@@H](O)[C@H](O)[C@H]2c2cc3c(c(O)c21)OCO3`, the GI50 was 0.32 µg/mL (≈ 0.984 µM) in the assay on BXPC-3; 0.27 µg/mL (≈ 0.83 µM) in the assay on MCF7; 0.31 µg/mL (≈ 0.953 µM) in the assay with KM-20L2; 0.21 µg/mL (≈ 0.646 µM) in the assay on DU-145; 0.26 µg/mL (≈ 0.799 µM) in the assay on SF-268; 0.23 µg/mL (≈ 0.707 µM) in the assay with NCI-H460. Moreover, the EC50 in the assay with P388 was 0.14 µg/mL (≈ 0.43 µM).

Take `CC(=O)Oc1c2c(cc3c1C(=O)N[C@H]1[C@H](OC(C)=O)[C@H](OC(C)=O)[C@@H](OC(C)=O)[C@H](OC(C)=O)[C@@]31O)OCO2`: the concentration for 50% growth inhibition (GI50) in the assay with BXPC-3, in the assay with MCF7, in the assay on KM-20L2, with DU-145, in the assay with SF-268 and in the assay on NCI-H460 was over 10 µg/mL each time. The EC50 in the assay on P388 was 8.9 µg/mL (≈ 16.1 µM).

For `COC(=O)C(=O)Oc1c2c(cc3c1C(=O)N(C(=O)C(=O)OC)[C@H]1[C@H](OC(C)=O)[C@H](OC(C)=O)[C@@H](OC(C)=O)[C@H](OC(C)=O)[C@@]31OC(=O)C(=O)OC)OCO2`, the 50% growth inhibitory concentration (GI50) with BXPC-3, in the assay on MCF7, with KM-20L2, in the assay on DU-145, with SF-268 and in the assay with NCI-H460 was over 10 µg/mL each time. Moreover, the EC50 with P388 is over 10 µg/mL.

With `CC(=O)O[C@@H]1[C@@H](OC(C)=O)[C@H](OC(C)=O)[C@H]2c3cc4c(c(O)c3C(=O)N[C@H]2[C@@H]1OC(C)=O)OCO4`, the 50% growth inhibitory concentration (GI50) in the assay on BXPC-3 was 1.8 µg/mL (≈ 3.65 µM); in the assay with MCF7 it was 2 µg/mL (≈ 4.05 µM); in the assay with KM-20L2, 1.8 µg/mL (≈ 3.65 µM); in the assay with DU-145, 1.4 µg/mL (≈ 2.84 µM); with SF-268 it was 3 µg/mL (≈ 6.08 µM); with NCI-H460, 1.3 µg/mL (≈ 2.63 µM). For the same molecule, the EC50 in the assay with P388 turned out to be 0.2 µg/mL (≈ 0.405 µM).

With `O=C1N[C@H]2[C@H](O)[C@H](O)[C@@H](O)[C@H](O)[C@@H]2c2cc3c(c(O)c21)OCO3` [PANCRATISTATIN], the 50% growth inhibitory concentration (GI50) was found to be 0.02 µg/mL (≈ 0.0615 µM) in the assay with BXPC-3; 0.023 µg/mL (≈ 0.0707 µM) in the assay with MCF7; 0.025 µg/mL (≈ 0.0769 µM) with KM-20L2; 0.015 µg/mL (≈ 0.0461 µM) with DU-145; 0.014 µg/mL (≈ 0.043 µM) with SF-268; 0.032 µg/mL (≈ 0.0984 µM) in the assay on NCI-H460. For the same molecule, in the assay with P388, the EC50 was determined as 0.017 µg/mL (≈ 0.0523 µM).

Take `CC(=O)Oc1c2c(cc3c1C(=O)N[C@H]1[C@H](OC(C)=O)[C@H](OC(C)=O)[C@@H](OC(C)=O)[C@H](O)[C@@]31O)OCO2`: the GI50 with BXPC-3 is 14.4 µg/mL (≈ 28.3 µM); in the assay with MCF7, 5.2 µg/mL (≈ 10.2 µM); with KM-20L2, 3.6 µg/mL (≈ 7.07 µM); with DU-145 it was 4.3 µg/mL (≈ 8.44 µM); with SF-268 it was 9.9 µg/mL (≈ 19.4 µM); in the assay with NCI-H460, over 10 µg/mL. Moreover, the EC50 with P388 is 1.7 µg/mL (≈ 3.34 µM).

Consider `CC(=O)O[C@@H]1[C@H](OC(C)=O)[C@@H](OC(C)=O)C=C2c3cc4c(c(O)c3C(=O)N[C@H]21)OCO4`, for which the 50% growth inhibitory concentration (GI50) in the assay with BXPC-3 worked out at 0.011 µg/mL (≈ 0.0254 µM); in the assay on MCF7, 0.06 µg/mL (≈ 0.138 µM); with KM-20L2 it was 0.051 µg/mL (≈ 0.118 µM); with DU-145, 0.028 µg/mL (≈ 0.0646 µM); in the assay on SF-268, 0.16 µg/mL (≈ 0.369 µM); in the assay on NCI-H460, 0.033 µg/mL (≈ 0.0761 µM). In addition, in the assay on P388, the EC50 is 0.013 µg/mL (≈ 0.03 µM).

Take `CC(=O)O[C@H]1[C@@H](OC(C)=O)[C@@H]2NC(=O)c3c(cc4c(c3O)OCO4)[C@@]23OC(=O)O[C@H]3[C@@H]1OC(C)=O`: the concentration for 50% growth inhibition (GI50) in the assay on BXPC-3 was 3.1 µg/mL (≈ 6.28 µM); in the assay with MCF7, 4.9 µg/mL (≈ 9.93 µM); in the assay on KM-20L2 it was 2.8 µg/mL (≈ 5.68 µM); in the assay on DU-145 it was 1.5 µg/mL (≈ 3.04 µM); in the assay with SF-268, 7.5 µg/mL (≈ 15.2 µM); in the assay on NCI-H460, 2.9 µg/mL (≈ 5.88 µM). The EC50 in the assay with P388 came out at 1.5 µg/mL (≈ 3.04 µM).

The GI50 is the concentration at which growth is held to half of that of the control.
